dFosB act-1 = mouse delta FosB homodimer activation; P13346; purified delta FosB, TAMRA-CDK5 oligo fluorescence polarization; percent of positive-control signal above neutral wells; activation, % at 25 µM; 340,000 compounds, 0.99% hits; AID 493131;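 active means mean activation above about 17%, with every replicate also reaching it, limit read from the data, passing the limit was not always enough; inconclusive means only one of the two conditions met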
Target sequence (P13346 whole entry, looked up): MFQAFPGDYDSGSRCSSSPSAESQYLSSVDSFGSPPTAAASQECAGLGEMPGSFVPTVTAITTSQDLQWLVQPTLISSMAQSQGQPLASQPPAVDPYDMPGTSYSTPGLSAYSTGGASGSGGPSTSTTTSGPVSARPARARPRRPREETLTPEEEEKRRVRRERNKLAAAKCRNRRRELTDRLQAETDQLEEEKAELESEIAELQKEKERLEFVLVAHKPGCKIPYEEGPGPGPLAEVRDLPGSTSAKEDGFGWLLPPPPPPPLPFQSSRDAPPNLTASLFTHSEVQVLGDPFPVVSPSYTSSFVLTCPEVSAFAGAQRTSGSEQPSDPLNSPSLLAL
C2C12 statin = suppressors of simvastatin-induced myotoxicity in C2C12 myotubes | ATP luminescence, 48 h; scaled: DMSO 0, geranylgeraniol control 100 | rescue of ATP level, % at 7.49 µM | 330,000 compounds, 0.78% hits;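 active means mean ATP rescue above about 67%, or every replicate alone reaching that limit, limit read from the data, passing the limit was not always enough; inconclusive means no clear call, values can overlap the other calls; inactive means mean under the limit and some replicate under it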;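 further: myotubes were challenged with 10 µM simvastatin during compound exposure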
CAL PDZ FP-1 = CAL PDZ (human) peptide binding inhibition; inhibition, % at 24.9 µM; 300,000 compounds, 0.92% hits; AID 602252; purified CAL PDZ, TMR-peptide fluorescence polarization, 1 h; Q9HD26;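 active means mean inhibition of at least 30% with at least half of replicates also reaching 30%; inconclusive means no clear call, values can overlap the other calls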;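 further: 0% = DMSO neutral control and 100% = excess unlabeled competitor peptide PRC23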
S100A4 MyoIIA = inhibitors of human S100A4 binding to myosin IIA peptide; P26447; S100A4/TAMRA-MyoIIA peptide fluorescence polarization; inhibition, % at 10.7 µM; 360,000 compounds, 0.14% hits;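 active means mean inhibition of at least 70% across replicates, with every replicate also reaching that level; inconclusive means mean inhibition reaches 70% but some replicates fall short; inactive means mean inhibition below 70%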
Target sequence (P26447 whole entry, looked up): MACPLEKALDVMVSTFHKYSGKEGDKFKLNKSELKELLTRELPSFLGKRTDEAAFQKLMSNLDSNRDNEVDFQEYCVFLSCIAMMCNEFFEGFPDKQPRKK
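Compound dosing: one dose per compound; test system: human S100A4 monomer with TAMRA-labelled myosin IIA peptide; probe or stimulus: TAMRA-labelled myosin IIA heavy-chain peptide probe, 5 nM; medium: HEPES buffer with Ca2+, pH 7.2; schedule: 5 min incubation before reading; benchmarks: neutral control DMSO, positive control TFP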
CAL PDZ FP-2 = inhibitors of human CAL PDZ peptide binding; inhibition, % at 20 µM; AID 504414; purified CAL PDZ, TMR-peptide fluorescence polarization, 1 h; 330,000 compounds, 0.02% hits;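 active means highest replicate inhibition of at least 40%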;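 further: plate controls were DMSO neutral control wells for no effect and unlabeled competitor peptide control wells for full effect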
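System: tagged CAL PDZ domain. Schedule: 1 h room-temperature incubation prior to read. Signal: fluorescence polarization (mP). Measure: percent inhibition from loss of millipolarization.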
CDK5 p35 inh = blocks human CDK5/p35 kinase activity; Q00535+Q15078; Recombinant CDK5/p35, ADP-Glo luminescence, 60 min; inhibition, % at 10 µM; 330,000 compounds, 0.01% hits; AID 488839;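 active means highest replicate inhibition of at least 50% and at least 75% of replicates reaching 50%; inconclusive means only one of the two criteria met; inactive means both criteria failed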;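 further: plate controls were DMSO neutral control for no effect and GW8510 at 10 µM for full effect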
dFosB act-2 = delta FosB (mouse) homodimer activation; shares compounds with dFosB act-1; purified delta FosB, TAMRA-CDK5 oligo fluorescence polarization; normalised: neutral wells 0, positive control 100; activation, % at 24.9 µM; 2,400 tested, under 10 active; AID 588690;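 active means highest replicate activation at or above 34% and every replicate reaching that threshold; inconclusive means meets only one of the two criteria; inactive means meets neither criterion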;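 further: higher polarization means more probe DNA bound by delta FosB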
Starred values were filed as active, the others as inactive; ? = inconclusive; · = no result shown. A selection: hits, their analogues and other compounds. The true share with any hit is near 2%.

SMILES	dFosB act-1	C2C12 statin	CAL PDZ FP-1	S100A4 MyoIIA	CAL PDZ FP-2	CDK5 p35 inh	dFosB act-2
COc1ccc(N=c2cc(-c3ccc(OC)cc3)oc3ccccc23)cc1	12.4	·	-2.1	·	-0.5	1.5	·
O=C(CCn1c(=S)[nH]c2cc3c(cc2c1=O)OCO3)NCCc1ccccc1Cl	·	3.3	·	-3.5	·	·	·
CNS(=O)(=O)c1ccc(NC(=O)c2cc(-c3ccncc3)nc3ccc(Cl)cc23)cc1	68.6*	·	-1.6	-0.5	-1.3	-0.1	-1.1
Cc1ccc(NC(=O)/C=C/c2ccc(Cl)cc2)nc1	-4.3	-64.3	-1.2	-12.6	-2.2	2.5	·
CCCCN(C(=O)c1cc(Cl)nc2ccccc12)c1c(N)n(Cc2ccccc2)c(=O)[nH]c1=O	26.5*	12.9	-0.6	-3.0	-2.0	0.5	-1.3
NC(N)=NS(=O)(=O)c1ccc(NC(=S)NC(=O)c2sc3ccccc3c2Cl)cc1	29.3*	·	-2.0	-10.6	-3.8	-0.2	5.4
CCc1cc(C(=O)Nc2ccccc2)cs1	-2.1	-43.4	·	·	-1.8	0.8	·
O=C(CN1CCOCC1)N[C@@H]1CC[C@@H](CCn2cc(C3CCCCC3)nn2)O[C@H]1CO	·	3.4	·	·	·	·	·
CCN(CC)S(=O)(=O)c1ccc(N2CCOCC2)c(NC(=O)c2ccc3c(c2)OCCO3)c1	-9.1	8.0	-2.2	3.1	-2.7	-1.1	·
O=C(Nc1cccc(O)c1)c1cc(-c2ccc3c(c2)OCO3)on1	32.5*	-31.1	60.3*	-13.6	-3.0	2.2	-0.4
COC(=O)c1ccc(NC(=O)CN2C(=O)NC3(CCC(C)CC3)C2=O)cc1 (stereo not given)	18.2*	-1.0	56.2*	1.2	-0.8	-0.4	3.0
Cc1ccc(C)c(N2CCN(S(=O)(=O)c3cc4c(cc3Cl)NC(=O)CO4)CC2)c1	12.0	7.4	·	-0.4	0.8	-1.8	·
Nc1nonc1-n1nnc(C(=O)N/N=C/c2cccs2)c1-c1ccc2c(c1)OCO2	-19.0	-4.1	1.6	18.5	-0.7	0.2	·
COc1ccc(CNc2nc3c(c(=O)[nH]c(=O)n3C)n2Cc2ccccc2C)cc1	17.9*	16.8	-7.7	2.2	1.7	-3.7	0.2
Cc1cccc(C(=O)N2CCc3cc(-c4nc(NC(=O)CN5CCCC5)sc4C)ccc32)c1	1.3	-20.0	·	3.5	-1.6	-0.7	·
NC(=O)NC(=O)COC(=O)CCCSc1nc2ccccc2s1	0.2	-10.5	-2.0	2.8	-1.8	-0.2	·
Cc1cccc(C)c1NC(=O)CNC(=O)c1cccc(S(=O)(=O)NCc2cccs2)c1	23.8*	7.7	1.9	-6.8	0.5	2.5	-2.1
O=C(Nc1ccc2nc(-c3cccnc3)[nH]c2c1)C1CCCCC1	5.6	-52.4	-9.0	·	·	1.2	·
NC(=O)c1ccc(NC(=O)CNC(=O)c2sc3ccccc3c2Cl)cc1	37.7*	-0.6	-4.1	-3.8	0.1	-0.2	1.9
CC(c1ccccc1)N(NC(=O)C(O)(c1ccccc1)c1ccccc1)C(=O)c1ccccc1 (stereo not given)	38.4*	·	-7.1	8.1	-2.8	0.0	1.2
CC1CC(C)CN(S(=O)(=O)c2ccc(C(=O)Nc3sccc3C(N)=O)cc2)C1 (stereo not given)	28.6*	6.2	·	-1.5	0.1	1.3	1.9
S=C(Nc1ccc(Cl)cc1)c1nc2ccccc2[nH]1	29.1*	·	-6.4	·	-0.5	1.3	1.3
O=C(NC1CC1)C1CCN(C2CCN(C(=O)c3c(F)cccc3Cl)CC2)CC1	26.9*	0.7	-3.8	-26.3	0.5	-5.5	1.7
CN(C)S(=O)(=O)c1ccc(N2CCOCC2)nc1	1.9	-5.0	·	·	-0.3	-1.0	·
CCOC(=O)N1CCN(C(=O)CSc2nc(=O)n3cc(C)ccc3n2)CC1	-3.5	·	-0.3	7.0	-2.3	-0.2	·
CCC(=O)c1ccc(OCC(=O)NC2CCCC2)cc1	-5.2	-4.4	2.9	-1.6	0.6	-2.7	·
C=CCn1c(SCC(=O)Nc2ncc(Cc3ccc(Br)cc3)s2)nnc1-c1ccncc1	37.3*	3.2	-1.7	12.6	-1.5	-4.1	4.5
CCOC(=O)N1CCC(=NNC(=O)c2cc3ccccc3cc2O)CC1	-5.2	·	·	·	-4.3	0.3	·

Screening results (PubChem BioAssay)
